Results on one compound are retold here after ChEMBL document CHEMBL3872218, “Synthesis and T-type calcium channel-blocking effects of aryl(1,5-disubstituted-pyrazol-3-yl)methyl sulfonamides for neuropathic pain treatment” (Eur J Med Chem, 2016).

The bioavailability is the share of a dose that reaches the circulation, judged against a reference dose that is usually intravenous. A word on the IC50: it is the concentration needed to halve the response being measured. As usually defined, the AUC(0-inf) is total exposure, with the tail of the curve extrapolated. Lower therefore signals low exposure.

A short description of data set [1]: Oral bioavailability in Sprague-Dawley rat at 10 mg/Kg. It counts as ADME, organism-based. Particulars: in vivo.
A short description of data set [2]: Drug excretion in Sprague-Dawley rat at 10 mg/kg, po. Type of data set: ADME, organism-based. To be noted: in vivo, read-out: Drug excretion.
Data set [3] in a line: Ratio of drug level in brain to plasma in Sprague-Dawley rat at 10 mg/kg, po at 2 hrs post dose. Type of data set: ADME, organism-based. Particulars: read-out: BPR.
The target of data set [4] is CYP3A4 (Homo sapiens, UniProt P08684). Description: Inhibition of human CYP3A4 assessed as remaining activity at 10 uM using vivid CYP450 substrate measured after 15 mins by fluorescence assay relative to ketoconazole. Type of data set: ADME. To be noted: probe vivid CYP450 substrate, read-out: Activity. The procedure, abridged:
(§1)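 Vivid fluorescence CYP assay: test compound at […] in water, mixed with BACULOSOMES master pre-mix and regeneration system, preincubated 15 min at 37 °C. Reaction started with Vivid substrate and NADPH. Remaining activity read by fluorescence as % of control, triplicate, mean ± SD. Isoform-specific reference inhibitors: α-naphthoflavone (1A2), sulfaphenazole (2C9), quinidine (2D6), ketoconazole (3A4).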

Data set [5] addresses CYP2C9 (Homo sapiens, UniProt P11712). In words: Inhibition of human CYP2C9 assessed as remaining activity at 10 uM using vivid CYP450 substrate measured after 15 mins by fluorescence assay relative to sulfaphenazol. Type of data set: ADME. Particulars: probe vivid CYP450 substrate, read-out: Activity. The procedure, abridged: as §1
Data set [6] has as its target T1, CYP1A2 (Homo sapiens, UniProt P05177).
T1 sequence (P05177 whole entry): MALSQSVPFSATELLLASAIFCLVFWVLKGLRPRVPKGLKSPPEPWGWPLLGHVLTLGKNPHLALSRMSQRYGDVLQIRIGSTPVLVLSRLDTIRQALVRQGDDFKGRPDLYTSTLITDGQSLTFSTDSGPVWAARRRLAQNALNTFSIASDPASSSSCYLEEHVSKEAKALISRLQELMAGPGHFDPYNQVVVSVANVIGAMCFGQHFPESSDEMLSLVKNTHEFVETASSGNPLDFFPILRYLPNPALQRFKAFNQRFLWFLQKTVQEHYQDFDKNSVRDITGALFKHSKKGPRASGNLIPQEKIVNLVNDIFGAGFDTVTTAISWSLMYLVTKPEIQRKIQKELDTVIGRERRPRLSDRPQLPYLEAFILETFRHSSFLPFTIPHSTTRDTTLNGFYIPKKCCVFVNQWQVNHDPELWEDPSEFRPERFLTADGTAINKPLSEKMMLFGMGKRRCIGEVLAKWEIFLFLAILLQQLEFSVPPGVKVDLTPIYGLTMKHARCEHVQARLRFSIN
Description: Inhibition of human CYP1A2 assessed as remaining activity at 10 uM using vivid CYP450 substrate measured after 15 mins by fluorescence assay relative to alpha-naphthoflavon. Type of data set: ADME. To be noted: probe vivid CYP450 substrate, read-out: Activity. The procedure, abridged:
as §1

Data set [7] can be described thus: Metabolic stability in human liver microsomes assessed as compound remaining at 1 uM in presence of NADPH as cofactor by LC-MS/MS method. It counts as ADME. Particulars: read-out: Stability. An outline of the steps:
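Pooled mixed-gender human liver microsomes incubated with compound at 37 °C with NADPH as cofactor. Result given as % parent compound remaining.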
(Liver microsomes are vesicles of endoplasmic reticulum, rich in cytochrome P450 enzymes.)

Data set [8] is described as follows: Plasma concentration in Sprague-Dawley rat at 10 mg/kg, iv at 2 hrs post dose. Type of data set: ADME, organism-based.
The target of data set [9] is Voltage-dependent T-type calcium channel subunit alpha-1H (Homo sapiens, UniProt O95180). Description: Inhibition of Cav3.2 alpha1H (unknown origin) expressed in HEK293 cells by whole-cell patch clamp method. It counts as cell-based. An outline of the steps: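 Whole-cell patch clamp on HEK293 cells expressing Cav3.1 or Cav3.2. T-type currents evoked every 15 s by a 50-ms step from −100 mV to −30 mV. External solution (mM): 140 NaCl, 2 CaCl₂, 10 HEPES, 10 glucose, pH 7.4.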
(In general: The patch-clamp technique gives a direct electrical read-out from membranes.)

A short description of data set [10]: AUC (0 to infinity) in Sprague-Dawley rat at 10 mg/kg, iv. To be noted: in vivo. Further details: dose 10 mg/kg, route intravenous, time infinity. It counts as ADME, organism-based.

Sequence of Voltage-dependent T-type calcium channel subunit alpha-1H (O95180 whole entry): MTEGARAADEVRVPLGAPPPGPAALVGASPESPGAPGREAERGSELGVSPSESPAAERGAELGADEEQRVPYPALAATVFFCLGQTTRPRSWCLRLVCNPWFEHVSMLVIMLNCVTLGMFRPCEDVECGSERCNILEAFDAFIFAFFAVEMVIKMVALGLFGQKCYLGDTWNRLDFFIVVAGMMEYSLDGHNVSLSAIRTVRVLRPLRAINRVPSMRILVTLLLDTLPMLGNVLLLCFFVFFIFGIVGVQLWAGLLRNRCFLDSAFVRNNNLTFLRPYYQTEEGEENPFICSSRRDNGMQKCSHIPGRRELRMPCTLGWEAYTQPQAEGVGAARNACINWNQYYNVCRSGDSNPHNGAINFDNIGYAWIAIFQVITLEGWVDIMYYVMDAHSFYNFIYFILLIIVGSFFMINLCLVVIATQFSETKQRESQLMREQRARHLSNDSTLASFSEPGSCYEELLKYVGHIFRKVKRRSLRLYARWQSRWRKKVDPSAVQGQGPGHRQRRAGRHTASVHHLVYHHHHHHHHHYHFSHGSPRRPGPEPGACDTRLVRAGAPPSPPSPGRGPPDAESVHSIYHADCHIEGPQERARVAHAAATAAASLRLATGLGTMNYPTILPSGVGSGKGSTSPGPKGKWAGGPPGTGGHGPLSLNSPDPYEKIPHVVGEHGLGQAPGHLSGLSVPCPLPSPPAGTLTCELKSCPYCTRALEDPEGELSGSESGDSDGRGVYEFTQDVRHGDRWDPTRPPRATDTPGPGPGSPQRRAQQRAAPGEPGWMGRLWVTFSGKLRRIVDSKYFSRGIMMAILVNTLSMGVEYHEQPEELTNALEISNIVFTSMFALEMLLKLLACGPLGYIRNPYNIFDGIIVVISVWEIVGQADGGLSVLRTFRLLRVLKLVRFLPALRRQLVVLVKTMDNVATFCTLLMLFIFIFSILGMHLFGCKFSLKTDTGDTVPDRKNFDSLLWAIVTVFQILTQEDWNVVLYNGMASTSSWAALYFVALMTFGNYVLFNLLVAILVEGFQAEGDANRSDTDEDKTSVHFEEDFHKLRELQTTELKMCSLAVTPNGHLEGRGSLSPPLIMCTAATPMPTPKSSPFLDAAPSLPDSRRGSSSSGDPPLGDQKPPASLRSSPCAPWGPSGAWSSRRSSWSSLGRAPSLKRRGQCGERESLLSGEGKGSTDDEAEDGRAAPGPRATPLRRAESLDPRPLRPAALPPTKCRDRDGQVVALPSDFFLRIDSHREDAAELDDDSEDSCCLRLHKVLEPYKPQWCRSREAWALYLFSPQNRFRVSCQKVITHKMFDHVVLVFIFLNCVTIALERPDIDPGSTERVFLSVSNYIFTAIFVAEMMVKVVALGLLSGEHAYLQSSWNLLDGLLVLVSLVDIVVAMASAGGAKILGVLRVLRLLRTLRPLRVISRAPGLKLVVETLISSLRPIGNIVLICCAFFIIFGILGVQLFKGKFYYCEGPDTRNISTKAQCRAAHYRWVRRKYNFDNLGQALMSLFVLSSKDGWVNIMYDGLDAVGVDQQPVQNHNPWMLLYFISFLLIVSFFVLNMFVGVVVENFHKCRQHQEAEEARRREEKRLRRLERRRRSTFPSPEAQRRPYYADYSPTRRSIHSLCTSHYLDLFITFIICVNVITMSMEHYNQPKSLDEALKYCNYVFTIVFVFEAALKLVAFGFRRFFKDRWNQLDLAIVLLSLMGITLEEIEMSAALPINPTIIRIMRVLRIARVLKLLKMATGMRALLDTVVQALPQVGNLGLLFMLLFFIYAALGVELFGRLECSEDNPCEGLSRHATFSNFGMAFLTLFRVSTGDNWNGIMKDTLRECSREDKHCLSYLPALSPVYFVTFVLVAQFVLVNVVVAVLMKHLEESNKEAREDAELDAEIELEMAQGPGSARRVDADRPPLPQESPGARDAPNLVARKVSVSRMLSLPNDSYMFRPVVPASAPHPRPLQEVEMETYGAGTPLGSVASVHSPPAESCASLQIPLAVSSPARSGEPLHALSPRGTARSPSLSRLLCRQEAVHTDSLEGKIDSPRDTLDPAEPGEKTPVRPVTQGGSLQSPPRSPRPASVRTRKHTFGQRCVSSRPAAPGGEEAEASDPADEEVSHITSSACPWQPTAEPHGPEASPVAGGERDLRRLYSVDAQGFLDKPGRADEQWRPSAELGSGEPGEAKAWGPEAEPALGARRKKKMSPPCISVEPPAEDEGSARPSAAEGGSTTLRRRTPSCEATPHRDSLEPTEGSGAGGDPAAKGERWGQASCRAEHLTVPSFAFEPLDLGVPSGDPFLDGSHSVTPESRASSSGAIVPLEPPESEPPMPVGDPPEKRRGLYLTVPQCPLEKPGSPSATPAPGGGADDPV
Sequence of CYP3A4 (P08684 whole entry, canonical isoform): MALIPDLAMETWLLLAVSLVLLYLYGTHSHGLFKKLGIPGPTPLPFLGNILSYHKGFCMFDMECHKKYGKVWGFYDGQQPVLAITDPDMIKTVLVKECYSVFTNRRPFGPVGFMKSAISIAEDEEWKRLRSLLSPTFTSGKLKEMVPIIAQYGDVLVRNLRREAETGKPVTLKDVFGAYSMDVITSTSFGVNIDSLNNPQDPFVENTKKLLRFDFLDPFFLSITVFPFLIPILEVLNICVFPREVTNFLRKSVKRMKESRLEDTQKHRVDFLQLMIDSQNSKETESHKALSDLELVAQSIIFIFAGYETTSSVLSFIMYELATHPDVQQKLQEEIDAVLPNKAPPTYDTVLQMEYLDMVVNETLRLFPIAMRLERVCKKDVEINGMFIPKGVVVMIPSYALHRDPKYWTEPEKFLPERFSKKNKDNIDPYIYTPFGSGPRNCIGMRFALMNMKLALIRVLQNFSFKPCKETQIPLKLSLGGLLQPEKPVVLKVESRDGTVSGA
Sequence of CYP2C9 (P11712 whole entry): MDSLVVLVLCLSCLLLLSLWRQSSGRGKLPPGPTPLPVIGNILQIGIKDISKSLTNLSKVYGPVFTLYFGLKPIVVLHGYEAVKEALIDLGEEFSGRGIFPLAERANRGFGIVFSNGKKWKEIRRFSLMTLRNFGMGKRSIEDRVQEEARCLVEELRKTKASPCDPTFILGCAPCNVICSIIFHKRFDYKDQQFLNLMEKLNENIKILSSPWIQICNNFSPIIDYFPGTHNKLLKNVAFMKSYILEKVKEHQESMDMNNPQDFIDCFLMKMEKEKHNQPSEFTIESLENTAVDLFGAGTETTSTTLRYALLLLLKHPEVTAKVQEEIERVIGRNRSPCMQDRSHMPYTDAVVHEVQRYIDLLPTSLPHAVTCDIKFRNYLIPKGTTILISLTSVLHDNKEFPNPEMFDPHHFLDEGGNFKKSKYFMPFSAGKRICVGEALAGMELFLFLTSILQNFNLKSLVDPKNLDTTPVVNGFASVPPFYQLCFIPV

In data set [1], `CC(C)Cc1cc(CNS(=O)(=O)c2cccc(F)c2)nn1-c1ccccc1` showed a bioavailability of 8.3%. The dose excreted in [2] was 0%. Further, in data set [3], the Kp at 2 h turned out to be 0.19. Moreover, the activity at 0.25 h, 10 µM turned out to be 80.1% in data set [4], 30.4% in data set [5] and 45.6% in data set [6]. Besides, the remaining at 1 µM in data set [7] was 1.72%. The compound further returned a concentration at 2 h in [8] of 270 ng/mL. For the same compound, the IC50 in data set [9] came out at 2.08 µM. The AUC(0-inf) in data set [10] was 2020 ng·h/mL.
